{"source": "paper PMC5843917", "about": "(Journal of the Renin-Angiotensin-Aldosterone System: JRAAS, 2017)", "key": {"aldosterone and cortisol": {"tested_on": "aldosterone and cortisol", "details": "cited from earlier work"}, "[1]": {"tested_on": "blood pressure, ACTH-stimulated cortisol", "details": "primary hypertension, all doses tested; cited from earlier work"}, "urine aldosterone": {"tested_on": "urine aldosterone", "assay": "24-hour urine aldosterone excretion after multiple dosing", "format": "in vivo, human", "details": "spironolactone 25 mg/d", "summary_of_the_method": "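Once-daily oral dosing for 8 days in healthy adults (0.1–100 mg; solution in degassed Sprite; double-dummy with an MR antagonist capsule). Urine pooled over 24 h from pre-dose Day 3 to pre-dose Day 4, and from pre-dose Day 7 to pre-dose Day 8, and assayed for aldosterone. Data ln-transformed and fitted with a mixed model (fixed treatment and period, random subject). Ratios of LS geometric means with 90% CIs.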"}, "plasma aldosterone": {"tested_on": "plasma aldosterone", "assay": "Basal plasma aldosterone concentration", "format": "in vivo, human", "details": "multiple dose, model estimate (CV%)"}, "[2]": {"tested_on": "plasma aldosterone, corticosterone, 11-deoxycorticosterone", "assay": "IV ACTH challenge Day 8: plasma aldosterone and precursors", "format": "in vivo, human", "summary_of_the_method": "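After 8 days of oral once-daily dosing in healthy adults, an IV ACTH challenge was given 1 h post-dose on Day 8. Plasma aldosterone, corticosterone and 11-deoxycorticosterone were drawn at −15 min (baseline) and at 30 and 60 min post-challenge. Read-out was change from pre-challenge, averaged over 30 and 60 min. Stimulated aldosterone was fitted with a hyperbolic Imax model against dose and plasma drug level.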"}, "[3]": {"tested_on": "plasma cortisol and 11-deoxycortisol (CYP11B1)", "assay": "IV ACTH challenge Day 8: plasma cortisol and 11-deoxycortisol", "format": "in vivo, human", "details": "spironolactone 25 mg/d", "summary_of_the_method": "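IV ACTH challenge 1 h after the Day 8 oral dose, following daily dosing at 0.1–100 mg in healthy adults (crossover with placebo and an MR antagonist). Plasma cortisol and 11-deoxycortisol were drawn at −15, 30 and 60 min. Read-out was mean change from pre-challenge, with cortisol expressed as the average post-challenge concentration over the 1-h period.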"}, "serum K+ [4]": {"tested_on": "serum K+", "assay": "Basal serum potassium after multiple dosing", "format": "in vivo, human", "details": "model estimate (CV%)"}, "serum K+ [5]": {"tested_on": "serum K+", "assay": "Oral K+ challenge Day 7: serum K+ and K+ renal clearance", "format": "in vivo, human", "summary_of_the_method": "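On Day 7 of once-daily oral dosing, healthy adults received an oral 40 mEq K+ load 3 h post-dose. Dietary K+ that day was cut by 40 mEq to hold daily intake at 125 mEq. Serum K+ was followed for 5 h post-challenge, and Cavg was taken over 5 h. Renal clearance = urinary excretion / serum AUC. Post-challenge K+ was fitted with a hyperbolic Emax model (additive above placebo).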"}, "urinary K+ excretion": {"tested_on": "urinary K+ excretion", "assay": "24-hour urinary K+ excretion Days 3 and 7", "format": "in vivo, human", "details": "spironolactone 25 mg/d"}, "[6]": {"assay": "Safety and tolerability in healthy subjects", "format": "in vivo, human", "details": "multiple administration, ASEB", "summary_of_the_method": "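Two studies in healthy adults confined to the unit: a single ascending oral dose (0.1–300 mg) and once-daily dosing for 8 days (0.1–100 mg) with placebo and an MR antagonist in double-dummy crossover. Safety covered vital signs, ECG, and hepatic and renal laboratory tests. Blood pressure was taken repeatedly over Days 3 and 7. Average MAP = area under the MAP–time curve to 24 h divided by 24 h.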"}, "[7]": {"details": "cited from earlier work"}}}
{"smiles": "N#Cc1ccc([C@H]2CCc3cncn32)c(F)c1", "note": "[LCI699]", "values": [{"measurement": "plasma and 24-h urinary aldosterone", "setting": "aldosterone and cortisol; Na+-depleted healthy volunteers, dose-dependent", "value": "decreased both plasma and 24-h urinary aldosterone"}, {"measurement": "ACTH-stimulated aldosterone elevation", "setting": "aldosterone and cortisol; all three doses (0.5, 1 and 3 mg)", "value": "inhibited ACTH-stimulated aldosterone elevation"}, {"measurement": "ACTH-stimulated cortisol production", "setting": "aldosterone and cortisol; higher dose of 3 mg", "value": "significantly inhibited ACTH-stimulated cortisol production"}, {"measurement": "ACTH-stimulated cortisol production", "setting": "[1]", "value": "significantly inhibited ACTH-stimulated cortisol production"}]}
{"smiles": "CC(=O)S[C@@H]1CC2=CC(=O)CC[C@]2(C)[C@H]2CC[C@@]3(C)[C@@H](CC[C@@]34CCC(=O)O4)[C@H]12", "note": "[Spironolactone]", "values": [{"measurement": "effect on urine aldosterone excretion", "setting": "urine aldosterone", "value": "elevated urine aldosterone excretion"}, {"measurement": "Spironolactone (50 mg) effect on PAC", "setting": "plasma aldosterone", "value": "49 (19%) pg/ml"}, {"measurement": "effect on PAC following the ACTH challenge", "setting": "[2]; spironolactone 25 mg/d, Day 8", "value": "no effect on PAC"}, {"measurement": "Spironolactone (50 mg) effect on PAC", "setting": "[2]; stimulated, post-ACTH, model estimate (CV%)", "value": "18 (89%) pg/ml"}, {"measurement": "plasma cortisol after ACTH challenge compared to placebo", "setting": "[3]", "value": "No differences"}, {"measurement": "Spironolactone (50 mg) effect on K+", "setting": "serum K+ [4]", "value": "0.02 (232%) mM"}, {"measurement": "average serum K+ over 5 h post oral K+ challenge (Cavg, mean±SD)", "setting": "serum K+ [5]; spironolactone 25 mg/d, Day 7", "value": "4.5 ± 0.2", "unit": "mmol/L"}, {"measurement": "Spironolactone (50 mg) effect on K+", "setting": "serum K+ [5]; stimulated, post-K+ challenge, model estimate (CV%)", "value": "0.09 (68%) mM"}, {"measurement": "24-hour urinary K+ excretion (mean±SD)", "setting": "urinary K+ excretion; Day 3, placebo 99±19", "value": "97 ± 20", "unit": "mmol"}, {"measurement": "24-hour urinary K+ excretion (mean±SD)", "setting": "urinary K+ excretion; Day 7, placebo 110±23", "value": "117 ± 17", "unit": "mmol"}, {"measurement": "effects on mean arterial pressure (MAP)", "setting": "[6]", "value": "no clear effects"}]}
{"smiles": "C[C@]12CCC(=O)C=C1CC[C@@H]1[C@@H]2[C@@H](O)C[C@]2(C=O)[C@@H](C(=O)CO)CC[C@@H]12", "note": "[aldosterone]", "values": [{"measurement": "disappearance half-life of radiolabeled aldosterone", "setting": "[7]", "value": 35, "unit": "min"}]}
